The values below come from the RNAGym collection of RNA variant scans (doi:10.1126/science.aae0568).

This sample holds only a part of the variants without activity.

To fix the notation:
B1: tRNA (parent)
chain: GUUCCGUUGGCGUAAUGGUAACGCGUCUCCCUCCUAAGGAGAAGACUGCGGGUUCGAGUCCCGUACGGAACG

This data set covers variants of B1. Put plainly: yeast fitness relative to wild type (ratio to wild type); higher = fitter; tRNA-Arg(CCU), competitive growth, 37 C, YPD. In a few lines: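 The tRNA-Arg(CCU) gene variants were made by chemical synthesis with a 3% per-site mutation rate at 69 sites and inserted at the native genomic locus of Saccharomyces cerevisiae. After pooling, the strains were competed in YPD at 37°C for 24 hours in six parallel replicates. Gene amplicons from the start population and each end population were read by 100-nucleotide paired-end sequencing, and Darwinian fitness relative to wild type was taken from genotype frequency changes. Genotypes needed ≥ 100 starting reads, and estimates < 0.5 were set to 0.5.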
With U7G A21G U53C A57C A69U, the yeast fitness was at most 0.5.

Consider U7C G44A C46U A69C, for which the yeast fitness was found to be 0.698.

As to U7G C22A C61G, the yeast fitness was at most 0.5.

U7G G39A C66U: the yeast fitness was at most 0.5.

Regarding U7C U19A C31U C49U, the yeast fitness amounted to 0.678.

Consider U7C U32C U53C, for which the yeast fitness was 0.536.

Consider U7G C30A C55A, for which the yeast fitness is at most 0.5.

U7G C62G A69G: the yeast fitness was at most 0.5.

For U7G C22U C49G G50C, the yeast fitness was 0.512.

U7G A36G A45U: the yeast fitness was at most 0.5.

With U7G C11G C34U C49U U59C C62G, the yeast fitness was at most 0.5.

As for U7G C11U G12C C33U U64A G68C, the yeast fitness was at most 0.5.

Regarding U7G C55U, the yeast fitness was determined as 0.855.

U7G C55A: the yeast fitness was 0.665.

Consider U7G C30U C60U A69C, for which the yeast fitness worked out at 0.576.

On to U7G G23C C30G A36U C61U, for which the yeast fitness was at most 0.5.

Turning to U7C U16A C31U A43C, the yeast fitness stood at 0.722.

As for U7G C30U G50C, the yeast fitness was at most 0.5.

With U7C G12A U13C U26C C60U, the yeast fitness is at most 0.5.

For U7C U32C G58A A70C, the yeast fitness was at most 0.5.

For the variant U7C U16A G41C U54C C66U, the yeast fitness was at most 0.5.

In the case of U7G A15G U19C A21G G41A C55A G63C, the yeast fitness was at most 0.5.

For the variant U7G C27G U28G G52C G58C A65U A70C, the yeast fitness is at most 0.5.

In the case of U7G C34U C60A, the yeast fitness is at most 0.5.

For the variant U7G C61U, the yeast fitness amounted to 0.78.

As for U7C G10C C49U A65G, the yeast fitness is at most 0.5.

U7C G51A: the yeast fitness is 0.856.

Take U7C G51C: the yeast fitness was determined as 0.6.

For the variant U7C G41A A42C G50C C55A, the yeast fitness was at most 0.5.

On to U7G A20C A70G, for which the yeast fitness is at most 0.5.

U7C U64G A69C: the yeast fitness turned out to be 0.603.

For U7G U8G A70U, the yeast fitness was at most 0.5.

As to U7G A14G U35G A43G C55U U59A, the yeast fitness is at most 0.5.

For the variant U7G C30A G48A, the yeast fitness came to 0.673.

U7C G12A C24U: the yeast fitness is at most 0.5.

Take U7G C29G G52C A57U: the yeast fitness was at most 0.5.

Turning to U7G C11U C60A, the yeast fitness is at most 0.5.

For the variant U7G A69U, the yeast fitness stood at 0.894.

Take U7G A45G A65C C66A: the yeast fitness came out at 1.03.

For U7C U19C C34U G52A U59A, the yeast fitness amounted to 0.678.

Take U7C G50A: the yeast fitness was determined as 0.684.

With U7C G48A G68U A70C, the yeast fitness was found to be 0.542.

As for U7G G50C G67C, the yeast fitness is at most 0.5.

Take U7G C27U G68A: the yeast fitness was at most 0.5.

Take U7C U28A: the yeast fitness amounted to 0.845.

As to U7C U28C, the yeast fitness turned out to be 0.879.

As to U7G G10A C27U G68A, the yeast fitness is at most 0.5.

In the case of U7G C27A A40U, the yeast fitness was at most 0.5.

For the variant U7G A15C C24U U32C A43G G51A U54C G67C, the yeast fitness was at most 0.5.

Take U7G C27G U28G G68A: the yeast fitness is at most 0.5.

On to U7G A20G A21G G38C G50C, for which the yeast fitness was at most 0.5.

In the case of U7G A40C U47A, the yeast fitness was at most 0.5.

U7C G67C: the yeast fitness turned out to be 0.951.

On to U7G C27U C49U, for which the yeast fitness was 0.59.

As to U7G A40U A69C, the yeast fitness amounted to 0.731.

As to U7C U8A C24G U64C, the yeast fitness was at most 0.5.

On to U7G A15C G38C, for which the yeast fitness is at most 0.5.

Regarding U7G A20G, the yeast fitness was determined as 0.872.

With U7G A20C, the yeast fitness was found to be 0.651.

For the variant U7G C11G C34U G41A C61A A65C, the yeast fitness is at most 0.5.

Regarding U7G C29A, the yeast fitness turned out to be 0.649.

With U7G C11G C30G G41C, the yeast fitness is at most 0.5.

With U7G A43C, the yeast fitness was 0.969.

Consider U7C U16C C29U, for which the yeast fitness was at most 0.5.

With U7G A21C G50A U64C, the yeast fitness was at most 0.5.

For U7G G68A, the yeast fitness turned out to be 0.821.

As for U7C G10C C46U G63C, the yeast fitness was at most 0.5.

In the case of U7C U47C C62G, the yeast fitness was at most 0.5.

With U7C U26A U54C, the yeast fitness is at most 0.5.

For the variant U7G A20G U47A C61A, the yeast fitness was 0.597.

In the case of U7C G67A A69C, the yeast fitness worked out at 0.534.

On to U7G G38C C60G, for which the yeast fitness was at most 0.5.

As to U7G G10C C22G C55A, the yeast fitness was at most 0.5.

For U7G C27U C33U G50C U53A A57U A65U, the yeast fitness is at most 0.5.

On to U7C G41A A42C G50C C62G, for which the yeast fitness is at most 0.5.

As for U7C U35C G52A, the yeast fitness was at most 0.5.

Take U7C U59G C60A G68U: the yeast fitness was at most 0.5.

Regarding U7C U26C G41C C46A, the yeast fitness is at most 0.5.

Consider U7G A40C, for which the yeast fitness is 0.807.

Turning to U7C U28A G67A, the yeast fitness stood at 0.528.

As to U7G A42C C62U, the yeast fitness was found to be 0.651.

In the case of U7C G39C U47A G58A G63A, the yeast fitness is at most 0.5.

In the case of U7G A43U A65C, the yeast fitness was determined as 1.

Regarding U7C G38C, the yeast fitness turned out to be 0.715.

With U7C G38A, the yeast fitness is 0.881.

As to U7G C62A, the yeast fitness was determined as 0.612.

For the variant U7G C31U U47C, the yeast fitness is 0.536.

U7G C22G A43U U47A G51A: the yeast fitness was 0.664.

On to U7G G10A C11G C27U A40U, for which the yeast fitness was found to be 0.538.

U7G A15G A21C: the yeast fitness was at most 0.5.

Take U7G G39C A42G: the yeast fitness is at most 0.5.

U7C U13G C30U A65U: the yeast fitness is 0.619.

Turning to U7G C11G C34U G41A C60A C61U G63C C66U, the yeast fitness is at most 0.5.

Consider U7C G18C G38C C62A, for which the yeast fitness was at most 0.5.

As to U7C G38C C49A A70C, the yeast fitness is at most 0.5.

For U7C U19A C29A, the yeast fitness was at most 0.5.

Regarding U7G A14G U64A, the yeast fitness was 0.527.

Turning to U7C G51C A57G, the yeast fitness was at most 0.5.

As to U7C G12A U13C U26C C61U G63A, the yeast fitness turned out to be 0.596.

Regarding U7G C11G C34U A36G G41A A65G, the yeast fitness is at most 0.5.

Regarding U7C U8C A21U A36U A37C, the yeast fitness is at most 0.5.

On to U7G C27G U28G G67A, for which the yeast fitness worked out at 0.547.

As to U7C G41A A42C G50C A69C, the yeast fitness was found to be 0.527.

Turning to U7C G12C, the yeast fitness was determined as 0.914.

U7C U47G G68U: the yeast fitness is at most 0.5.

For U7G C34G A36C, the yeast fitness came out at 0.525.

Take U7G A15C U16A C33G A37C C49A C61U A70U: the yeast fitness is at most 0.5.

Take U7G C46U C60A: the yeast fitness is at most 0.5.

On to U7C G18A U35A A43U U54C A65G, for which the yeast fitness was at most 0.5.

Consider U7C G18C C55G, for which the yeast fitness was at most 0.5.

As for U7G A21C G39C C49A G51A, the yeast fitness is at most 0.5.

Take U7C U32G C49U: the yeast fitness was at most 0.5.

Consider U7G A21C G56A, for which the yeast fitness was at most 0.5.

Regarding U7G A43U C46A, the yeast fitness came out at 0.603.

Regarding U7C G25A G41A A42C G50C A70G, the yeast fitness turned out to be 0.569.

In the case of U7G C29A C30A U54A A57G U64A, the yeast fitness was 0.561.

Regarding U7G C60A A70C, the yeast fitness amounted to 0.551.

As to U7G C46U A70G, the yeast fitness came to 0.752.

Take U7G A45U: the yeast fitness was found to be 0.852.

In the case of U7G C27G U28G C66U, the yeast fitness is at most 0.5.

With U7G C22A U64C, the yeast fitness is at most 0.5.

U7G C30U G38A G50A G68C: the yeast fitness was at most 0.5.

Take U7G C27G U28G U59C: the yeast fitness is at most 0.5.

U7C U13C C24U C49U: the yeast fitness is at most 0.5.

As to U7G G23C C24A C30G A36U C61U A65U, the yeast fitness was at most 0.5.

Turning to U7C G18A C31A U59A, the yeast fitness was at most 0.5.

U7G A21C G58C: the yeast fitness was at most 0.5.

For the variant U7C U26G A57U C66U, the yeast fitness is at most 0.5.

With U7G C22U C49G G50C C66A, the yeast fitness was at most 0.5.

Regarding U7C U16G G17A C49U C62A, the yeast fitness stood at 0.506.

In the case of U7G A14U U19A C22U, the yeast fitness was at most 0.5.

On to U7G G10C C33U C60G G67A, for which the yeast fitness was at most 0.5.

As to U7G C29U C31U G38C A70G, the yeast fitness is at most 0.5.

In the case of U7G A14U U53A, the yeast fitness is 0.554.

Regarding U7G G41C G58C U59C, the yeast fitness is at most 0.5.

Take U7G A15C G44A: the yeast fitness is at most 0.5.

Regarding U7G A21C G51A, the yeast fitness is at most 0.5.

Regarding U7G G67A, the yeast fitness worked out at 0.826.

Consider U7G A40U G63A, for which the yeast fitness came out at 0.66.

Take U7G C46A C61G A69G: the yeast fitness is at most 0.5.

U7G A15C A45C: the yeast fitness was 0.565.

As for U7C G56A A65C, the yeast fitness is 0.598.

As to U7G A42C G44C G67C, the yeast fitness is at most 0.5.

Take U7C U28A C34U C61U: the yeast fitness was at most 0.5.

For the variant U7C G12A C31U U47C, the yeast fitness is at most 0.5.

As to U7G, the yeast fitness worked out at 0.983.

As to U7G A43C U64A, the yeast fitness came out at 0.682.

As for U7G A14G U59A, the yeast fitness was 0.542.

Regarding U7G A43G C46G A69U, the yeast fitness was at most 0.5.

Regarding U7C G50C A70G, the yeast fitness is at most 0.5.

In the case of U7G U8C C11G C34U G41A, the yeast fitness turned out to be 0.547.

Regarding U7G C30U G38A, the yeast fitness turned out to be 0.591.

For U7G A36U G63A, the yeast fitness was found to be 0.532.

For U7G A36U C60U, the yeast fitness was at most 0.5.

U7G A15C U16A C33G A69C: the yeast fitness is at most 0.5.

For the variant U7G A42U, the yeast fitness was determined as 0.683.

With U7G C29U A36U, the yeast fitness was at most 0.5.

U7G C29G C46U: the yeast fitness was found to be 0.546.

For U7G A36C G67A, the yeast fitness is at most 0.5.

With U7G C49A C61U G67C, the yeast fitness is at most 0.5.

With U7G C27G U32C A36G G63A, the yeast fitness was at most 0.5.

On to U7G U8A A14G C62U A65U, for which the yeast fitness was at most 0.5.

In the case of U7G A70C, the yeast fitness came out at 0.972.

As for U7G A37G C49A, the yeast fitness is at most 0.5.

As to U7G C24G, the yeast fitness was found to be 0.619.

Regarding U7G A43C G58C, the yeast fitness worked out at 0.648.

Consider U7G A15G C61U G67A, for which the yeast fitness was at most 0.5.
